Source: PubChem
Sampled rows, rich in hits. Any-hit rate of the full collection: about 1.6%.
UHRF1 binding: human UHRF1 methylated DNA binding inhibitors; UHRF1 binding to methylated oligo, TR-FRET; inhibition, % at 4.4 µM; 370,000 tested, 0.75% active; AID 687016; in the data active = inhibition above about 21%;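 also: UHRF1 SRA domain binding a hemimethylated CpG hairpin DNA probe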
LEDGF integ inh: blocks HIV-1 LEDGF/p75-dependent DNA integration; TR-FRET IN-LEDGF/p75 DNA integration, Eu/Cy5; inhibition, % at 3.7 µM; 370,000 tested, 0.64% active; AID 743269;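 active = inhibition above the screen-wide mean plus 3 SD, cut at about 13% in these data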;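 also: signal is the Cy5 over europium emission ratio at 671 and 618 nm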
MBD2 DNA inh: blocks human MBD2 binding to methylated DNA; Q9UBB5; inhibition, % at 4.4 µM; 370,000 tested, 0.31% active; AID 686964; TR-FRET, MBD2 binding to methylated oligonucleotide; in the data active = inhibition above about 13%
TDP2 absorb: TDP2 (human) inhibition, absorbance primary screen. O95551. recombinant TDP2, T5PNP hydrolysis, p-nitrophenol absorbance 415 nm. inhibition, % at 12.8 µM. 370,000 tested, 0.34% active;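 active = inhibition above the mean of all tested compounds plus 3 SD, set per campaign, cut at about 25% in these data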
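System – recombinant human TDP2 · Quantity – TDP2 enzyme at 120 nM final · Doses – single concentration, 12.8 µM nominal, with 1% DMSO · Incubation – 2 h at 37 °C · Measured by – epi absorbance of p-nitrophenol freed from T5PNP by hydrolysis · Read-out – % inhibition relative to enzyme-containing and enzyme-free wells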
Numbers stand for hits; - = inactive.

SMILES | UHRF1 binding | LEDGF integ inh | MBD2 DNA inh | TDP2 absorb
CC1Sc2ccc(S(=O)(=O)N3CCC(C(N)=O)CC3)cc2NC1=O (stereo not given) | - | - | - | -
CCCCN1CC(COCc2ccccc2)Oc2cccc(Oc3ccc(SC)c(C)c3)c2S1(=O)=O (stereo not given) | 23.3 | - | - | -
Clc1cccc(Cc2c(C3CCCCC3)nc3c4ccccc4ccn23)c1 | 24 | - | - | -
COC(=O)c1ccc2nc(-c3ccc(Cl)cc3)c(Cc3ccc(OC)cc3C)n2c1 | 24.9 | - | - | -
COc1ccc(S(=O)(=O)Nc2ccc(O)c3ccccc23)cc1 | - | 27.1 | - | 42.2
COC(=O)c1ccc2nc(-c3ccc(Cl)cc3)c(Cc3ccsc3)n2c1 | 20.8 | - | - | -
Cc1cccc(NC(=O)CSc2nc3[nH]ncc3c(=O)[nH]2)c1C | - | - | - | -
Oc1c(N=Nc2nn[nH]n2)ccc2ccccc12 | - | 14.4 | - | 26.3
Cc1cc(C)c(Nc2cc(S(=O)(=O)O)c(N)c3c2C(=O)c2ccccc2C3=O)c(C)c1 | 23 | - | - | -
Cc1cc(C)nc(NCC(O)CNc2ccccc2Cl)n1 (stereo not given) | 22.5 | - | - | -
Cc1ccc(NC(=O)COCC(=O)Nc2ccc(C)cc2)cc1 | - | - | - | -
COCCN1C(=O)COc2ccccc2C1C(=O)Nc1c(C)cccc1C (stereo not given) | 21.2 | - | - | -
CCC(C)n1c(NC(=O)c2ccccc2)c(C#N)c2nc3ccccc3nc21 (stereo not given) | - | 28 | - | 77
CCCC/C=C1/[C@H](c2ccccc2)N(C)C2=N[C@H](c3ccccc3)CC(=O)N21 | - | - | - | -
O=[N+]([O-])c1ccc(NCCCc2ccccc2)cc1 | - | - | - | -
CC(NC(=O)CCCc1ccccc1)c1ccncc1 (stereo not given) | - | - | - | -
CCC(CC)NC(=O)/C=C/c1ccccc1Cl | - | - | - | -
Cc1nc2ccc(S(=O)(=O)N(C)CC(=O)NCCc3ccccc3)cc2s1 | - | - | - | -
CC(=O)c1cc(O)c2ccccc2c1O | - | - | - | 42
Cn1nc(C(F)(F)F)c(-c2ccc(Br)cc2)c1NC(=O)Nc1ccc(F)cc1F | - | - | - | -
CCOc1cccc(-c2nc3cc(C)ccc3o2)c1 | 25.7 | - | - | -
N#C/C(=C\c1ccc(O)cc1)C(=O)N1CCCC1 | 21.4 | - | - | -
CC1(C(=O)Nc2ccc(Cl)c(Cl)c2)CCN1C(=O)C1CCCCC1 (stereo not given) | 22.1 | - | - | -
Cc1cc(-c2ccc(C(C)C)c(S(=O)(=O)N3CC(=O)Nc4ccccc43)c2)on1 | - | - | - | -
O=C(COc1ccc(Br)cc1)NNC(=O)c1cc(S(=O)(=O)N2CCOCC2)ccc1Cl | - | 35.3 | - | -
SMILES | UHRF1 binding | LEDGF integ inh | MBD2 DNA inh | TDP2 absorb
COc1ccc(-c2cc(NC=O)c3ncc(-c4ccc(C(C)=O)cc4)n3c2)cn1 | - | - | - | -
COc1ccccc1NCCC(=O)OCC(=O)NC1CCCC(C)C1C (stereo not given) | - | - | - | -
CC(C)c1ccc(CN2CC(C(=O)Nc3ccccc3)CC2=O)cc1 (stereo not given) | 27.4 | - | - | -
CCN(CC(=O)NCc1cccs1)CC(=O)Nc1ccc(C(N)=O)cc1 | - | - | - | -
O=C(N=c1ccn(-c2nc3ccccc3nc2NS(=O)(=O)c2ccccc2)cc1)c1cccs1 | - | - | - | -
Cc1ccc(C=Nn2c(-c3n[nH]c4c3CCC4)n[nH]c2=S)o1 | - | - | - | -
C=CCc1ccc(OCCN2CCc3ccccc3C2)c(OC)c1 | 28.8 | - | - | -
Cc1ccc(C(=O)Nc2nc(C)c(C(=O)N(C)C)s2)o1 | - | - | - | -
CNC(=O)CN(c1cc(C)ccc1OC)S(=O)(=O)c1ccc(C)cc1 | 41.5 | - | - | -
CC(=O)Nc1cccc(-c2ccnc3c2CC(C(=O)NCc2ccc(N(C)C)cc2)O3)c1 (stereo not given) | - | - | - | -
CCCCNC(=O)NC1CCN(CC(=O)Nc2ccc3c(c2)OCCO3)CC1 | 32.1 | - | - | -
Cc1nc(NCCO)c(C#N)c2c1COC(C)(C)C2 | - | - | - | -
CC(C)Cn1c(N)c(C(=O)CSc2nnc(-c3ccco3)n2C)c(=O)n(C)c1=O | 33 | - | - | -
COc1ccc(S(=O)(=O)N2CCC(C(=O)Nc3nccs3)CC2)cc1 | 29.5 | - | - | -
COC(=O)c1ccc2nc(-c3cccc(Cl)c3)c(Cc3cccc(Cl)c3)n2c1 | 23.1 | - | - | -
Cc1cccc(NC(=O)CSCC(=O)Nc2ccc(S(=O)(=O)N3CCOCC3)cc2)c1 | - | - | - | -
COC(=O)c1ccc2nc(-c3cccc(Cl)c3)c(Cc3cccc(F)c3)n2c1 | - | - | - | -
COc1cccc(N(C(=O)Cn2nnc(-c3ccc(C)o3)n2)C(C(=O)NC2CCCC2)c2ccncc2)c1 (stereo not given) | - | - | - | -
CCN(CC)c1ccc(/C=N/NC(=O)CCC(=O)NCc2ccccc2)c(O)c1 | - | - | - | -
C/C(CC(=O)Nc1ccc(N(C)C)cc1)=N\NC(=O)Cc1csc(N)n1 | - | 21 | - | -
COc1c(O)cc2oc(-c3ccc(O)cc3)cc(=O)c2c1O | - | - | - | -
CC(C)CC1C(=O)N(Cc2cn(Cc3ccco3)nn2)CCS(=O)(=O)N1Cc1ccc(-c2ccc(F)nc2)cc1 (stereo not given) | - | - | - | -
CC(C)C(NC(=O)C12CC3CC(CC(C3)C1)C2)C(=O)N/N=C/C1=C(N2CCOCC2)C(=C\c2cccc([N+](=O)[O-])c2)/CC1 (stereo not given) | - | - | - | -
CCN(C(=O)CSc1nnnn1C)C1CCCCC1 | - | - | - | -
Cc1cccc(C)c1NC(=O)C1c2ccccc2OCC(=O)N1CC(F)(F)F (stereo not given) | - | - | - | -
SMILES | UHRF1 binding | LEDGF integ inh | MBD2 DNA inh | TDP2 absorb
COCC(=O)OCC(=O)Nc1ccc(Cl)cc1[N+](=O)[O-] | - | - | - | -
Cc1cc(NC(=O)CSCC(=O)Nc2cc(Cl)ccc2N2CCN(C)CC2)no1 | 28 | - | - | -
CCOC(=O)C1CCCN(C(=O)CN2C(=O)/C(=C/c3ccc(OC)cc3)Oc3ccccc32)C1 (stereo not given) | 22.2 | - | - | -
CC(C)CC(=O)Nc1nnc(SCC(=O)NC2CCCC2)s1 | - | - | - | -
COc1ccc(/C=C/C(=O)O)cc1Cl | 43.4 | - | - | -
O=C(O)c1ccc(NS(=O)(=O)c2cccc(C(=O)Nc3ccc([N+](=O)[O-])cc3)c2)cc1 | - | - | - | -
COc1ccc(OCc2cn(CC(=O)c3ccc(O)cc3)nn2)cc1 | 21.8 | - | - | -
OC(CC#CCN1CCCC1)(c1ccccc1)c1ccccc1 | 22.1 | - | - | -
CCCN(C(=O)CSc1nnnn1C)C1CCS(=O)(=O)C1 (stereo not given) | 21.9 | - | - | -
